{
  "source": "ChEMBL document CHEMBL1154752",
  "about": "“Discovery of a new and efficient small molecule for neuronal differentiation from mesenchymal stem cell” (J Med Chem, 2009)",
  "key": {"Mesenchymal stem cell [1]": {"tested_on": "Mesenchymal stem cell", "experiment": "Induction of neuronal differentiation in Fisher rat mesenchymal stem cells assessed as change in cell morphology at 20 uM after 2 days", "assay_type": "functional, cell-based", "procedure,_shortened": "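Bone marrow MSCs treated at 20 μM for 2 days. Morphology inspected by immunocytochemistry with anti-β-III tubulin and DAPI staining.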"}, "Mesenchymal stem cell [2]": {"tested_on": "Mesenchymal stem cell", "experiment": "Induction of neuronal differentiation in Fisher rat mesenchymal stem cells assessed as induction of Sizn1 gene expression after 2 days by quantitative PCR", "assay_type": "functional, cell-based", "procedure,_shortened": "(§1)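 MSCs incubated at 10 and 20 μM for 2 days beside a DMSO control. mRNA levels measured by quantitative PCR, three independent runs.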"}, "Mesenchymal stem cell [3]": {"tested_on": "Mesenchymal stem cell", "experiment": "Induction of neuronal differentiation in Fisher rat mesenchymal stem cells assessed as increase in neuron specific enolase expression after 2 days", "assay_type": "functional, cell-based", "procedure,_shortened": "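Rat bone marrow MSCs treated over a time course. Neuron-specific enolase protein followed alongside β-III tubulin. More than three independent experiments.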"}, "Mesenchymal stem cell [4]": {"tested_on": "Mesenchymal stem cell", "experiment": "Induction of neuronal differentiation in Fisher rat mesenchymal stem cells assessed as induction of cholinergic receptor gene expression after 2 days by quantitative PCR", "assay_type": "functional, cell-based", "procedure,_shortened": "as §1"}, "Mesenchymal stem cell [5]": {"tested_on": "Mesenchymal stem cell", "experiment": "Induction of neuronal differentiation in Fisher rat mesenchymal stem cells assessed as induction of Chrna2 gene expression by DNA microarray", "assay_type": "functional, cell-based"}, "Mesenchymal stem cell [6]": {"tested_on": "Mesenchymal stem cell", "experiment": "Induction of neuronal differentiation in Fisher rat mesenchymal stem cells assessed as induction of Chrnb2 gene expression by DNA microarray", "assay_type": "functional, cell-based"}, "Mesenchymal stem cell [7]": {"tested_on": "Mesenchymal stem cell", "experiment": "Induction of neuronal differentiation in Fisher rat mesenchymal stem cells assessed as increase in beta-3 tubulin expression after 2 days", "assay_type": "functional, cell-based", "procedure,_shortened": "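Rat bone marrow MSCs given 20 μM for 2 days, with 50 ng/mL NGF as comparator. β-III tubulin detected by Western blot and by immunocytochemistry with anti-β-III tubulin plus DAPI counterstain. More than three independent repeats.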"}, "[8]": {"experiment": "Induction of neuronal differentiation in Fisher rat mesenchymal stem cells at 20 uM after 2 days by Nissl staining", "assay_type": "functional, Mesenchymal stem cell", "procedure,_shortened": "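Bone marrow MSCs held at 20 μM for 2 days, then Nissl stained. Differentiation estimated by counting cells. Each experiment repeated independently more than three times.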"}, "PC-12 [9]": {"tested_on": "PC-12", "experiment": "Induction of neurite outgrowth in rat PC12 cells after 48 hrs", "assay_type": "functional, cell-based"}, "[10]": {"experiment": "Toxicity in Fisher rat mesenchymal stem cells at 20 uM after 2 days", "assay_type": "cell-based", "details": "mesenchymal stem cell, 48 h"}, "Mesenchymal stem cell [11]": {"tested_on": "Mesenchymal stem cell", "experiment": "Induction of neuronal differentiation in Fisher rat mesenchymal stem cells assessed as induction of potassium current at 20 uM after 2 days by patch clamp method", "assay_type": "functional, cell-based", "procedure,_shortened": "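Rat MSCs treated at 20 μM for 2 days. Whole-cell patch clamp records membrane K+ current under voltage pulses from -30 to 90 mV.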"}, "Mesenchymal stem cell [12]": {"tested_on": "Mesenchymal stem cell", "experiment": "Induction of astroglial differentiation in Fisher rat mesenchymal stem cells assessed as GFAP level at 20 uM after 2 days by Western blot", "assay_type": "functional, cell-based", "procedure,_shortened": "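Rat bone marrow MSCs exposed to 20 μM for 48 h. GFAP, the astroglial marker, detected by Western blot.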"}, "Mesenchymal stem cell [13]": {"tested_on": "Mesenchymal stem cell", "experiment": "Induction of neuronal differentiation in Fisher rat mesenchymal stem cells assessed as change in acetylcholine-induced membrane potential at 20 uM after 2 days by FLIPR", "assay_type": "functional, cell-based", "procedure,_shortened": "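Rat MSCs preincubated with 20 μM for 48 h. Membrane potential read with a FLIPR membrane potential dye kit after addition of 10 μM acetylcholine, with untreated cells as reference.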"}, "Mesenchymal stem cell [14]": {"tested_on": "Mesenchymal stem cell", "experiment": "Induction of neuronal differentiation in Fisher rat mesenchymal stem cells assessed as induction of Fbxo2 gene expression after 2 days by quantitative PCR", "assay_type": "functional, cell-based", "procedure,_shortened": "as §1"}, "PC-12 [15]": {"tested_on": "PC-12", "experiment": "Induction of neuronal differentiation in rat PC12 cells assessed as increase in beta-3 tubulin expression after 48 hrs", "assay_type": "functional, cell-based"}, "Mesenchymal stem cell [16]": {"tested_on": "Mesenchymal stem cell", "experiment": "Induction of neuronal differentiation in Fisher rat mesenchymal stem cells assessed as induction of Chrm4 gene expression by DNA microarray", "assay_type": "functional, cell-based"}, "PC-12 [17]": {"tested_on": "PC-12", "experiment": "Induction of neuronal differentiation in rat PC12 cells assessed as increase in neuron specific enolase expression after 48 hrs", "assay_type": "functional, cell-based"}},
  "note": "Activity calls are given as the source filed them. The calls are words filed in the database; no cut-off is given here.",
  "data": [
    {"compound": "COC(=O)c1ccc2nc(CCCc3ccccc3)c(=O)[nH]c2c1", "values": [
      {"measurement": "Activity", "setting": "Mesenchymal stem cell [1]", "value": "inactive"}
    ]},
    {"compound": "O=C(NOC1CCCCO1)c1ccc2[nH]c(=O)c(CCCc3ccccc3)nc2c1", "note": "(configuration not stated)", "values": [
      {"measurement": "Activity", "setting": "Mesenchymal stem cell [1]", "value": "inactive"}
    ]},
    {"compound": "O=C(NO)c1ccc2nc(CCCc3ccccc3)c(=O)[nH]c2c1", "values": [
      {"measurement": "Activity", "setting": "Mesenchymal stem cell [1]", "value": "inactive"}
    ]},
    {"compound": "COC(=O)c1ccc2[nH]c(=O)c(CCCc3ccccc3)nc2c1", "values": [
      {"measurement": "Activity", "setting": "Mesenchymal stem cell [1]", "value": "inactive"}
    ]},
    {"compound": "O=C(NO)c1ccc2[nH]c(=O)c(CCCc3ccccc3)nc2c1", "values": [
      {"measurement": "Activity", "setting": "Mesenchymal stem cell [2]", "value": "Dose-dependent effect"},
      {"measurement": "Activity", "setting": "Mesenchymal stem cell [1]", "value": "Active"},
      {"measurement": "Activity", "setting": "Mesenchymal stem cell [3]", "value": "Dose-dependent effect"},
      {"measurement": "Activity", "setting": "Mesenchymal stem cell [4]", "value": "Dose-dependent effect"},
      {"measurement": "Activity", "setting": "Mesenchymal stem cell [5]", "value": "Active"},
      {"measurement": "Activity", "setting": "Mesenchymal stem cell [6]", "value": "Active"},
      {"measurement": "Activity", "setting": "Mesenchymal stem cell [7]", "value": "Dose-dependent effect"},
      {"measurement": "Activity", "setting": "[8]", "value": ">95", "unit": "%"},
      {"measurement": "Activity", "setting": "PC-12 [9]", "value": "Active"},
      {"measurement": "Activity", "setting": "[10]", "value": "Non-toxic"},
      {"measurement": "Activity", "setting": "Mesenchymal stem cell [11]", "value": "Active"},
      {"measurement": "Activity", "setting": "Mesenchymal stem cell [12]", "value": "inactive"},
      {"measurement": "Activity", "setting": "Mesenchymal stem cell [13]", "value": "Active"},
      {"measurement": "Activity", "setting": "Mesenchymal stem cell [14]", "value": "Dose-dependent effect"},
      {"measurement": "Activity", "setting": "PC-12 [15]", "value": "Active"},
      {"measurement": "Activity", "setting": "Mesenchymal stem cell [16]", "value": "Active"},
      {"measurement": "Activity", "setting": "PC-12 [17]", "value": "Active"}
    ]},
    {"compound": "O=C(NOC1CCCCO1)c1ccc2nc(CCCc3ccccc3)c(=O)[nH]c2c1", "note": "(configuration not stated)", "values": [
      {"measurement": "Activity", "setting": "Mesenchymal stem cell [1]", "value": "inactive"}
    ]}
  ]
}
